SUMO HTRF inh – inhibitors of human SUMOylation (UBC9) | inhibition, % at 35 µM | HTRF SUMOylation assay, SAE1/SAE2 + UBC9, in vitro | actives 0.36% (n = 290,000) | P63279 | AID 2006; in the data active = inhibition above about 50%, passing the limit was not always enough
SENP1 inh – inhibitors of human SENP1 SUMO protease catalytic domain. actives 0.21% (n = 360,000). Q9P0U3. inhibition, % at 10 µM. recombinant SENP1 catalytic domain, CyPet-SUMO1-YPet FRET cleavage;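 active = inhibition at least 30% at 10 µM, raw YFP signal under a set limit, fluorescence ratio 0.5 to 1.5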;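 note: 0% = enzyme with DMSO and 100% = no enzyme wells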
Target sequence (Q9P0U3 419-644 limits assumed): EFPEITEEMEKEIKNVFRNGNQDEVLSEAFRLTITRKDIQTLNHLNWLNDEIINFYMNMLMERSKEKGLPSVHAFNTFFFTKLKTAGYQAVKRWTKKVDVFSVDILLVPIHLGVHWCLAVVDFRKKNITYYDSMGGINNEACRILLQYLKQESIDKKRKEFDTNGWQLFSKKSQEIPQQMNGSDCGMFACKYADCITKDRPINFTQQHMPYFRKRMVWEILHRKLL
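System: Recombinant human SENP1 catalytic domain, His6-tagged | Incubation: Enzyme reaction for 50 min at room temperature, dark | Medium: Tris pH 8 with BME, BSA, NP40 and catalase | Also added: 25 nM SUMO1 FRET substrate | Compound: 10 µM single point, 0.5% DMSO | Measured by: FRET fluorescence in CFP and YFP emission channels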
CSN inh – blocks human CSN-mediated cullin deneddylation | Q92905 | Purified CSN, SCF-Nedd8-OG deneddylation, fluorescence polarization | inhibition, % at 12.5 µM | actives 0.38% (n = 360,000);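 active = pattern-corrected inhibition above about 35%, with an unprinted fluorescence ratio check between 0.5 and 1.5, limit read from the data, passing the limit was not always enough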;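 note: 0% = enzyme with substrate and 100% = substrate without enzyme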
Target sequence (Q92905 whole entry, looked up, one chain of several): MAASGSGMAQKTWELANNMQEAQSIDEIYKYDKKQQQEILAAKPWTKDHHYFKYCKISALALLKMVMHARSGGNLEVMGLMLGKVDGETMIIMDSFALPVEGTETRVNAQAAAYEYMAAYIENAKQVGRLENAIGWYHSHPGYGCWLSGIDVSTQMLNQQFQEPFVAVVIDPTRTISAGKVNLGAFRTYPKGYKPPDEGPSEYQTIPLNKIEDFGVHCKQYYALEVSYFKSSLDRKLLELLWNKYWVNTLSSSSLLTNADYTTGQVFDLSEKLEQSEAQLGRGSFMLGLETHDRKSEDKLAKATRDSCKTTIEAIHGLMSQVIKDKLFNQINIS
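Assay system: purified human Csn5 enzyme expressed in HEK293T cells; Input: 0.24 nM Csn5 enzyme, final concentration; Reagent: 10 nM SCFSkp2-Nedd8OG; Compound dosing: 12.5 µM single point; Times: reaction 90 min, room temperature; Technique: fluorescence polarization readout.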
TPT1 inhibitor – C. albicans TPT1 enzyme inhibition; recombinant caTPT1, FP RNA substrate dephosphorylation; inhibition, % at 5 µM; actives 0.81% (n = 300,000); AID 1962;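 active = inhibition above the mean of all tested compounds plus 3 SD, set per screening campaign, cut at about 24% in these data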;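 note: plate controls were DMSO alone for no effect and ferristatin control at 100 nM for full effect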
Rpn11 inh – Rpn11 (human) deubiquitinase inhibition; O00487; human 26S proteasome, Ub4-pepOG fluorescence polarization; 20S core pre-blocked with epoxomicin; calls only at 20 µM; actives 0.59% (n = 360,000); AID 588493;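 active = inhibition at 20 µM, scaled to each plate's controls, above about 33%, limit read from the data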
HNF4A DNA FP – change in binding of human HNF4 alpha to DNA | P41235 | HNF4a-FITC DNA binding, fluorescence polarization, 1 h | activity change, % at 10 µM | actives 0.3% (n = 360,000); in the data active = activity change above about 30%, passing the limit was not always enough
Numbers without * were called inactive; i = inactive; nt = not tested or not shown; + = active, no number. Hits are enriched below; roughly 1.8% of the tested compounds scored in any of these assays.

SMILES | SUMO HTRF inh | SENP1 inh | CSN inh | TPT1 inhibitor | Rpn11 inh | HNF4A DNA FP
CC(=O)N(c1ccccc1C)C1CCCC1 | 0 | 0 | 2 | 0 | i | -1
O=C1CC(c2ccco2)Cc2nc(N3CCc4ccccc4C3)ncc21 (stereo not given) | 23 | 31* | 17 | 1 | i | -2
CCCCOP(=O)(c1ccc(N(C)C)cc1)C(O)c1ccc(OC)cc1 (stereo not given) | 5 | 0 | 2 | -4 | i | 1
O=C1NC(c2cccs2)C(C(=O)c2ccccc2)C(O)(C(F)(F)F)N1 (stereo not given) | 10 | 0 | -1 | 1 | i | 0
FC(F)(F)c1ccc(N2CCOCC2)c(Nc2nc3ccccc3n3cnnc23)c1 | -2 | -31 | 5 | 0 | i | 30*
Cc1[nH]c2ccccc2c1/C=N/Nc1ccc([N+](=O)[O-])cc1S(=O)(=O)Nc1ccc(Cl)cc1 | 20 | 20 | 44* | 2 | nt | 94*
N=c1n(Cc2ccccc2Cl)c2ccccc2n1CC(O)c1ccco1 (stereo not given) | 14 | 1 | -1 | 6 | i | 61*
CCOC(=O)C(C(=O)OCC)c1cc(Br)c2noc3c2c1C(=O)c1ccccc1-3 | 87* | -22 | -82 | -41 | i | -43
O=C(c1cccc([N+](=O)[O-])c1)c1ccc2[nH]c(=O)[nH]c2c1 | 1 | 1 | 97* | 4 | i | 4
Cn1ccc2c(N(Cc3ccccc3)Cc3ccccc3)cc3c(c21)C1CCC3O1 (stereo not given) | nt | -6 | 84* | nt | i | 2
COc1ccc(NC(=O)CCl)cn1 | 83* | nt | nt | -35 | nt | nt
O=C(O)CCNc1cc(N2CCN(C(=O)c3ccco3)CC2)c2noc3c2c1C(=O)c1ccccc1-3 | -19 | 99 | 28 | -17 | nt | -11
O=C(CNc1cccc2ccccc12)N/N=C/C=C/c1ccco1 | 98* | 3 | 16 | -3 | i | 0
CCOc1ccccc1-c1ccc(C(=O)NCc2ccccc2)o1 | 4 | -3 | 0 | -1 | i | -1
Cc1cc(C)c(S(=O)(=O)N2CCCOC2CNC(=O)C(=O)NCc2ccccn2)c(C)c1 (stereo not given) | -1 | 2 | 1 | -2 | i | 3
Cc1ccc(OC(=O)c2oc3ccc(F)cc3c2C)c(C)c1 | 17 | 2 | 0 | -1 | i | 0
Cc1ccc(NC(=O)c2cc(C)n(-c3ccccc3)c2C)cc1 | 4 | 1 | 2 | 5 | i | 3
CCOC(=O)c1c(NC(=O)COC(=O)CCOc2ccc(OCC)cc2)sc(C(=O)N(C)C)c1C | nt | 0 | 121* | -1 | i | -1
NC1(C#Cc2ccc3oc(=O)c(-n4cc(C5(O)CCCCC5)nn4)cc3c2)CCCCC1 | nt | -1 | -3 | nt | i | 1
CC1CCN(C(=O)CCc2nnc(-c3ccccc3)o2)CC1 | 17 | 1 | -3 | -1 | i | -2
O=C(O)c1ccc2c(c1)C(=O)N(c1ccc(Cl)cn1)C2=O | 4 | 1 | 1 | -1 | i | -4
O=c1nc2s/c(=C\c3ccco3)c(=O)n2nc1Cc1ccc(F)cc1 | nt | 1 | 0 | 3 | i | -1
COc1cc2c(cc1OC)C(c1ccc(-c3cc(Cl)ccc3Cl)o1)=NCC2 | 6 | -37 | 6 | 22 | i | 38*
O=c1oc(-c2cccs2)nc2sc3c(c12)CCC3 | 51* | -24 | 2 | -3 | i | 10
Cc1cccc(NC(=O)Cn2c(O)c(N=NC(=O)c3ccccc3O)c3ccccc32)c1 | 54* | 5 | -1 | -7 | i | -9
SMILES | SUMO HTRF inh | SENP1 inh | CSN inh | TPT1 inhibitor | Rpn11 inh | HNF4A DNA FP
Cc1nc2ccc(NS(=O)(=O)c3ccc(C)c(C)c3)cc2s1 | 12 | 3 | 2 | -1 | i | 0
N#C/C(=C\c1ccccc1[N+](=O)[O-])c1nc(C2CC2)cs1 | 15 | 1 | 5 | 3 | i | -1
CCN(CC)C(=O)c1ccccc1NC(=O)c1cccc(S(=O)(=O)N(CC)CC)c1 | 5 | 1 | -2 | 2 | i | 1
O=C(CSc1nc2[nH]c(=O)cc(O)c2s1)Nc1cccc(Br)c1 | nt | -2 | 1 | nt | i | 1
Cc1cc(=O)oc2c(CN3CCCC3)c(O)c(Cl)cc12 | 29 | -172 | -3 | -8 | i | -3
COc1ccc2c(c1)-c1nc(/N=C/c3c(O)ccc4ccccc34)sc1CC2 | 57* | -44 | -6 | nt | i | -4
Cc1ccc(C2=NN(S(C)(=O)=O)C(c3ccc4c(c3)OCO4)C2)cc1 (stereo not given) | 10 | -9 | 12 | 0 | i | 51*
C/C(=N\NC(=O)CNc1cccc2ccccc12)c1ccccc1 | 80* | -13 | 0 | 1 | i | 2
Cc1cc(NCCO)c2cc(O)ccc2n1 | 57* | -63 | 5 | 2 | i | 1
CCC1=NN2C(=N)/C(=C/c3ccc(OS(=O)(=O)c4ccccc4)cc3)C(=O)N=C2S1 | 31 | -58 | 6 | 12 | i | 33*
COc1ccc(/C=C2/SC(=S)N(CCCC(=O)Nc3ccc(O)cc3)C2=O)cc1 | -8 | -13 | 1 | -2 | i | -1
CCOC(=O)CSc1nnc(-c2cc(OC)c(OC)c(OC)c2)o1 | 6 | 1 | 7 | -9 | i | -2
COC(=O)c1cn(Nc2ncc(C(F)(F)F)cc2Cl)c(=O)c2ccccc12 | -11 | 3 | 4 | 1 | i | 0
CCN(CCNC(=O)C1CCN(Cc2nc(-c3ccc(Cl)cc3)oc2C)CC1)c1ccccc1 | 14 | 2 | -3 | 0 | i | 63*
COc1ccccc1NC(=O)/C(C#N)=C/c1ccncc1 | 10 | -95 | 2 | 0 | i | 2
O=C(O)C1CCCN1C(=O)Nc1ccccc1 (stereo not given) | 14 | 1 | 4 | 0 | i | 2
Cc1ccc(C(=O)Nc2ncccc2S(=O)(=O)c2ccccc2)cc1 | -10 | 0 | 2 | nt | i | -1
CCc1ccc(C(=O)Nc2ccc(S(=O)(=O)Nc3nc(C)cc(C)n3)cc2)o1 | 1 | 2 | 1 | 2 | i | 4
COc1cccc(NC(=O)CN(C)C(=O)c2cc(-c3ccco3)nc3ccccc23)c1 | nt | 2 | 11 | 0 | i | -3
O=C(COc1ccc2oc(-c3ccco3)cc(=O)c2c1)N1CCCCC1 | 52* | 3 | 3 | -5 | i | -2
N#Cc1ccccc1CN1C(=O)S/C(=C/c2cccn2-c2ccc(C(=O)O)cc2)C1=O | 14 | -14 | 29 | -3 | i | -7
